The source of these data is ChEMBL document CHEMBL1145389, “Total synthesis and biological evaluation of C16 analogs of (-)-dictyostatin” (2007).

One assay has as its system HeLa. The experiment in a line: Increase in cellular tubulin polymer mass in HeLa cells assessed as minimum detectable effective concentration after 21 hrs. In kind it is functional, Homo sapiens. The procedure, abridged: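 HeLa cells exposed continuously for 21 h; lowest concentration producing a detectable rise in cellular tubulin polymer mass recorded as MDEC.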

The species entered for assay [1] is Bos taurus. In words: Induction of bovine brain tubulin polymerization at 10 uM relative to paclitaxel.
Assay [2] is filed under the species Bos taurus. In words: Displacement of [3H]paclitaxel from bovine brain tubulin at 4 uM. The procedure, abridged:
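Competition at 37 °C: 4 µM test agent against 2 µM [³H]paclitaxel for binding to microtubules assembled from 2 µM bovine brain tubulin with 20 µM dideoxyGTP; reported as percent competition.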

For another assay, the system named is 1A9/ptx-22. The experiment in a line: Growth inhibition of beta tubulin A364T mutant expressing human 1A9/Ptx22 cells after 72 hrs. The note with it: 1A9/ptx-22, 72 h. In kind it is functional. The procedure, abridged:
(§1)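 GI50 determined after 72 h continuous exposure to test agent in ovarian carcinoma 1A9 cells and in paclitaxel-resistant 1A9 clones carrying mutant β-tubulin (Ptx10, βPhe270→Val; Ptx22, βAla364→Thr).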

The next assay concerns 1A9/ptx-10. In words: Growth inhibition of beta tubulin Phe270Val mutant expressing human 1A9/Ptx10 cells after 72 hrs. The following applies: 1A9/ptx-10, 72 h. Type of assay: functional. A digest of the protocol:
as §1

Another assay concerns 1A9. The experiment in a line: Growth inhibition of human 1A9 cells after 72 hrs. In kind it is functional. The following applies: 1A9, 72 h. The procedure, abridged: as §1

In the case of `C=C/C=C\[C@H](C)[C@@H]1OC(=O)/C=C\C=C\[C@@H](C)[C@@H](O)C[C@@H](O)/C=C\[C@H](C)[C@H](O)[C@@H](C)/C=C\CC[C@@H](O)[C@@H]1C`, the Activity was more than 5000 nM in the assay on HeLa and 11% in the assay listed under Bos taurus [2]. In addition, the % tubulin polymerization in the assay listed under Bos taurus [1] worked out at 1%. Besides, the GI50 worked out at 4.6 µM in the assay with 1A9/ptx-22, 19.3 µM with 1A9/ptx-10 and 4.26 µM with 1A9.

With `C=C/C=C\[C@H](C)[C@H](O)[C@H](C)[C@@H]1CC/C=C\[C@H](C)[C@@H](O)[C@@H](C)/C=C\[C@H](O)C[C@H](O)[C@H](C)/C=C\C=C\C(=O)O1`, the results for the Activity with HeLa and in the assay listed under Bos taurus [2] were more than 5000 nM and 7%, respectively. For the same compound, the % tubulin polymerization in the assay listed under Bos taurus [1] amounted to 6%. The GI50 with 1A9/ptx-22 was more than 50 µM; in the assay with 1A9/ptx-10, 32.7 µM; in the assay on 1A9, more than 50 µM.

Turning to `C=C/C=C\[C@H](C)[C@H](OC(N)=O)[C@@H](C)[C@H](O)[C@@H](C)C/C(C)=C\[C@H](C)[C@@H](O)[C@@H](C)/C=C\[C@@H](O)C[C@@H]1OC(=O)[C@H](C)[C@@H](O)[C@H]1C` [DISERMOLIDE], the results for the Activity with HeLa and in the assay filed under Bos taurus [2] were 65 nM and 76%, respectively. The same compound returned a % tubulin polymerization in the assay filed under Bos taurus [1] of 148%. Moreover, the values for the GI50 with 1A9/ptx-22, with 1A9/ptx-10 and in the assay with 1A9 were 0.007 µM, 0.0062 µM and 0.0017 µM, respectively.

Take `C=C/C=C\[C@H](C)[C@@H]1OC(=O)/C=C/C=C/[C@@H](C)[C@@H](O)C[C@H](O)/C=C\[C@H](C)[C@H](O)[C@@H](C)/C=C\CC[C@@H](O)[C@@H]1C`: the Activity in the assay with HeLa came out at 647 nM; in the assay filed under Bos taurus [2], 5%. Also, in the assay listed under Bos taurus [1], the % tubulin polymerization stood at 10%. Moreover, the GI50 amounted to 0.847 µM with 1A9/ptx-22, 23.7 µM with 1A9/ptx-10 and 0.21 µM with 1A9.

As for `C=C/C=C\[C@H](C)[C@@H]1OC(=O)/C=C\C=C\[C@@H](C)[C@@H](O)C[C@H](O)/C=C\[C@H](C)[C@H](O)[C@@H](C)CCCC[C@@H](O)[C@@H]1C`, the values for the Activity with HeLa and in the assay filed under Bos taurus [2] were 25 nM and 48%, respectively. The same compound had a % tubulin polymerization in the assay listed under Bos taurus [1] of 91%. For the same compound, the GI50 was 0.0056 µM with 1A9/ptx-22, 0.47 µM in the assay with 1A9/ptx-10 and 0.00041 µM with 1A9.

For `C=C/C=C\[C@H](C)[C@@H]1OC(=O)/C=C\C=C\[C@@H](C)[C@@H](O)C[C@H](O)/C=C\[C@H](C)[C@H](O)[C@@H](C)C[C@H](C)CC[C@@H](O)[C@@H]1C`, the Activity in the assay on HeLa worked out at 1280 nM; in the assay filed under Bos taurus [2] it was 11%. The % tubulin polymerization in the assay listed under Bos taurus [1] came to 9%. Moreover, the GI50 in the assay with 1A9/ptx-22 amounted to 0.543 µM; in the assay on 1A9/ptx-10, 0.862 µM; in the assay on 1A9, 0.061 µM.

On to `C=C/C=C\[C@H](C)[C@H](O)[C@@H](C)[C@H]1CC[C@@H](C)C[C@H](C)[C@@H](O)[C@@H](C)/C=C\[C@@H](O)C[C@H](O)[C@H](C)/C=C/C=C\C(=O)O1`, for which the Activity in the assay on HeLa is more than 5000 nM; in the assay filed under Bos taurus [2], 4%. For the same compound, the % tubulin polymerization in the assay listed under Bos taurus [1] was determined as 3%. Moreover, the GI50 with 1A9/ptx-22 worked out at 53.8 µM; in the assay with 1A9/ptx-10 it was 44.2 µM; in the assay with 1A9, 7.8 µM.

`CC(=O)O[C@H]1C(=O)[C@@]2(C)[C@H]([C@H](OC(=O)c3ccccc3)[C@]3(O)C[C@H](OC(=O)[C@H](O)[C@@H](NC(=O)c4ccccc4)c4ccccc4)C(C)=C1C3(C)C)[C@]1(OC(C)=O)CO[C@@H]1C[C@@H]2O` [PACLITAXEL]: the Activity in the assay on HeLa was 5.2 nM. The compound further yielded a % tubulin polymerization in the assay listed under Bos taurus [1] of 100%. Further, the GI50 worked out at 0.051 µM with 1A9/ptx-22, 0.064 µM in the assay with 1A9/ptx-10 and 0.00071 µM in the assay on 1A9.

As for `C=C/C=C\[C@H](C)[C@@H]1OC(=O)/C=C\C=C\[C@@H](C)[C@@H](O)C[C@H](O)/C=C\[C@H](C)[C@H](O)[C@@H](C)/C=C\CC[C@@H](O)[C@@H]1C`, the Activity with HeLa was determined as 11 nM; in the assay listed under Bos taurus [2] it was 38%. The % tubulin polymerization in the assay listed under Bos taurus [1] came to 107%. Also, the GI50 turned out to be 0.062 µM in the assay on 1A9/ptx-22, 0.942 µM in the assay on 1A9/ptx-10 and 0.0083 µM with 1A9.

With `C=C/C=C\[C@H](C)[C@@H]1OC(=O)/C=C\C=C\[C@@H](C)[C@@H](O)C[C@H](O)/C=C\[C@H](C)[C@H](O)[C@@H](C)C[C@@H](C)CC[C@@H](O)[C@@H]1C` [DICTYOSTATIN], the Activity in the assay on HeLa was found to be 5.4 nM; in the assay filed under Bos taurus [2] it was 75%. The GI50 is 0.0013 µM in the assay on 1A9/ptx-22, 0.0032 µM in the assay on 1A9/ptx-10 and 0.00069 µM with 1A9.

As for `C=C/C=C\[C@H](C)[C@H](OC(N)=O)[C@@H](C)[C@H](O)[C@@H](C)C/C=C\[C@H](C)[C@@H](O)[C@@H](C)/C=C\[C@@H](O)C[C@@H]1OC(=O)[C@H](C)[C@@H](O)[C@H]1C`, the Activity in the assay with HeLa turned out to be 29 nM; in the assay listed under Bos taurus [2], 75%. The GI50 in the assay on 1A9/ptx-22 amounted to 0.03 µM; with 1A9/ptx-10, 0.033 µM; in the assay with 1A9, 0.0037 µM.
